ChEMBL document CHEMBL1641365, “Synthesis, in vitro and in vivo preliminary evaluation of anti-angiogenic properties of some pyrroloazaflavones” (Bioorg Med Chem, 2011)
Active and inactive are the calls of the source. No cut-off for these calls is given here.

What was measured:
HUVEC [1] = test: Growth inhibition of HUVEC cells after 20 hrs by MTT assay; type: cell-based; conditions: Homo sapiens
In short: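 Primary HUVECs, passages 2–4, were seeded at 2 × 10⁴ cells/cm². After 24 h they were exposed to a range of concentrations (10 to 10⁻⁵ µM). After 20 h, MTT (0.5 mg/mL) was read. IC50 is the concentration giving a 50% viability drop versus untreated cells; 10 µM was the top concentration. Values are means ± SD of at least three independent experiments.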

HUVEC [2] = test: Inhibition of growth factor-induced angiogenesis in HUVEC cells assessed as inhibition of cell migration at 10^-2 uM after 4 hrs by fluorescence microscopy; type: functional, cell-based; conditions: Homo sapiens
HUVEC [3] = test: Antiangiogenic activity against FGF2-induced in HUVEC cells assessed as inhibition of capillary-like formation at 10^-2 uM after 18 hrs by Matrigel assay; type: functional, cell-based; conditions: Homo sapiens
Mus musculus = test: Antiangiogenic activity against FGF2-induced C57/BL6 mouse assessed as inhibition of angiogenesis at 0.01 uM, sc after 7 days by Matrigel plug assay; type: functional, organism-based
In short: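 Matrigel with heparin, with or without FGF-2 200 ng/plug plus test agent 0.01 µM, injected subcutaneously into the dorsal area of C57/BL6 mice. Animals were killed after 7 days. Plugs were removed and steeped overnight at 4 °C in 0.1% Brij-35 in PBS. Hemoglobin content of the plugs was measured.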

HUVEC [4] = test: Induction of apoptosis in HUVEC cells assessed as proapoptotic effect after 24 hrs by TUNEL assay; type: functional, cell-based; conditions: Homo sapiens
HUVEC [5] = test: Antiangiogenic activity against FGF2-induced in HUVEC cells assessed as inhibition of morphological change at 10^-2 uM after 18 hrs by capillary-like formation assay; type: functional, cell-based; conditions: Homo sapiens
HUVEC [6] = test: Antiangiogenic activity against FGF2-induced HUVEC assessed as inhibition of cell proliferation at 10^-2 uM after 24 hrs; type: functional, cell-based; conditions: Homo sapiens
HUVEC [7] = test: Antiangiogenic activity against FGF2-induced HUVEC assessed as inhibition of cell proliferation at 10^-3 uM after 24 hrs; type: functional, cell-based; conditions: Homo sapiens
HUVEC [8] = test: Antiangiogenic activity against FGF2-induced in HUVEC cells assessed as inhibition of capillary-like formation at 10^-3 uM after 18 hrs by Matrigel assay; type: functional, cell-based; conditions: Homo sapiens
HUVEC [9] = test: Antiangiogenic activity against FGF2-induced in HUVEC cells assessed as inhibition of morphological change at 10^-3 uM after 18 hrs by capillary-like formation assay; conditions: Homo sapiens
HUVEC [10] = test: Inhibition of growth factor-induced angiogenesis in HUVEC cells assessed as inhibition of cell migration at 10^-3 uM after 4 hrs by fluorescence microscopy; type: functional, cell-based; conditions: Homo sapiens
HUVEC [11] = test: Antiangiogenic activity against FGF2-induced in HUVEC cells assessed as inhibition of morphological change at 10^-3 uM after 18 hrs by capillary-like formation assay; type: functional, cell-based; conditions: Homo sapiens
HUVEC [12] = test: Antiangiogenic activity against FGF2-induced in HUVEC cells assessed as inhibition of capillary-like formation at 10^-4 uM after 18 hrs by Matrigel assay; type: functional, cell-based; conditions: Homo sapiens
HUVEC [13] = test: Inhibition of growth factor-induced angiogenesis in HUVEC cells assessed as inhibition of cell migration at 10^-4 uM after 4 hrs by fluorescence microscopy; type: functional, cell-based; conditions: Homo sapiens
HUVEC [14] = test: Antiangiogenic activity against FGF2-induced HUVEC assessed as inhibition of cell proliferation at 10^-4 uM after 24 hrs; type: functional, cell-based; conditions: Homo sapiens
HUVEC [15] = test: Antiangiogenic activity against FGF2-induced HUVEC assessed as inhibition of cell proliferation at 10^-5 uM after 24 hrs; type: functional, cell-based; conditions: Homo sapiens
HUVEC [16] = test: Inhibition of growth factor-induced angiogenesis in HUVEC cells assessed as inhibition of in cell migration at 10^-5 uM after 4 hrs by fluorescence microscopy; type: functional, cell-based; conditions: Homo sapiens
HUVEC [17] = test: Antiangiogenic activity against FGF2-induced in HUVEC cells assessed as inhibition of capillary-like formation at 10^-5 uM after 18 hrs by Matrigel assay; type: functional, cell-based; conditions: Homo sapiens

| Structure (SMILES) | IC50 (HUVEC [1]) [µM] | inhibition (HUVEC [2]) | Activity (HUVEC [3]) | Activity (Mus musculus) | Activity (HUVEC [4]) | Activity (HUVEC [5]) | further results |
| --- | --- | --- | --- | --- | --- | --- | --- |
| Oc1cc(-c2cccs2)nc2c1ccc1[nH]ccc12 | > 10 |  |  |  |  |  |  |
| CCOC(=O)CCn1ccc2c3[nH]c(-c4ccccc4)cc(=O)c3ccc21 | 5.7 | Active | Active | Active | Active | Active |  |
| O=c1cc(-c2ccccc2)[nH]c2c1ccc1c2ccn1CC1CC1 | 4.2 | Active | Active | Active | Active | inactive |  |
| CCn1ccc2c3[nH]c(-c4ccccc4)cc(=O)c3ccc21 | 8.1 | Active | Active |  | Active | inactive |  |
| COc1cccc(-c2cc(O)c3ccc4[nH]ccc4c3n2)c1 | 5.8 | Active |  |  | Active |  | Activity (HUVEC [6]): Active |
| O=[N+]([O-])c1cccc(-c2cc(O)c3ccc4[nH]ccc4c3n2)c1 | 0.45 |  |  | Active | Active |  | Activity (HUVEC [7]): Active; Activity (HUVEC [8]): Active; Activity (HUVEC [9]): Active; inhibition (HUVEC [10]): Active; Activity (HUVEC [11]): Active |
| Oc1cc(-c2ccccc2)nc2c1ccc1[nH]ccc12 | 0.043 |  |  | Active | Active |  | Activity (HUVEC [12]): Active; inhibition (HUVEC [13]): Active; Activity (HUVEC [14]): Active |
| O=c1cc(-c2ccc[nH]2)[nH]c2c1ccc1[nH]ccc12 | > 10 |  |  |  |  |  |  |
| Cc1cc2c(ccc3c(=O)cc(-c4ccccc4)[nH]c32)[nH]1 | > 10 |  |  |  |  |  |  |
| CC[C@]1(O)C[C@@H]2CN(CCc3c([nH]c4ccccc34)[C@@](C(=O)OC)(c3cc4c(cc3OC)N(C)[C@H]3[C@@](O)(C(=O)OC)[C@H](OC(C)=O)[C@]5(CC)C=CCN6CC[C@]43[C@@H]65)C2)C1 [VINBLASTINE] | 0.049 |  |  |  |  |  | Activity (HUVEC [15]): Active; inhibition (HUVEC [16]): Active; Activity (HUVEC [17]): Active |
